Experimental findings from the array DNA melting data of Ke et al. (doi:10.1101/2024.01.08.574731) are described below.

The nature of data set [1]: melting temperature; fluorescence melt of hairpins on a sequencing array, two-state fit, raised by 9.35 °C to match UV melts. Particulars: sodium 0.088 M. The gist of the method: (§1)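 Two-state fits, bootstrapped, provided melting temperature and folding enthalpy from Cy3 fluorescence normalised to pre-quench Cy3 and to control constructs. Library hairpins with annealed Cy3 and quencher oligos were imaged on a sequenced MiSeq flow cell in 50 mM Na-HEPES pH 8.0, 25 mM NaCl, at 2.5 °C intervals up to 60 °C. Four replicates were combined with inverse-variance weighting. A 9.35 °C upward shift was applied to fitted temperatures to match UV melts.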

The nature of data set [2]: folding enthalpy; higher = less favourable; fluorescence melt of hairpins on a sequencing array, two-state fit. Particulars: sodium 0.088 M. The gist of the method: as §1

Turning to GGTGAGGCGAAAGCCACC (((..(((....)))))), the Tm in data set [1] turned out to be 51.7 °C. Besides, the folding enthalpy in data set [2] was -16.1 kcal/mol.
On the same counts, the results for GATCAAGGAAACTTGGTC ((.((((....)))).)) are 41.5 °C and -30.5 kcal/mol.
On the same counts, the results for CGCTCGGAAACGAAAGCG ((((((....)))..))) are 47.2 °C and -27.8 kcal/mol.
Regarding GATCATTCCTATGATC ((((((....)))))), in data set [1], the Tm amounted to 49.7 °C. The folding enthalpy in data set [2] is -31.5 kcal/mol.
On the same counts, the results for GCGGGTCCCGC ((((...)))) are 56.4 °C and -28.1 kcal/mol.
The like results for GCTGGTGGAAACACTGGC ((..(((....)))..)) were, in that order, 45.9 °C and -30.1 kcal/mol.
On the same counts, the results for GATCATGGGTATGATC ((((((....)))))) are 46.7 °C and -34.6 kcal/mol.
For GGCAATCGAAAGATGGCC (((.(((....))).))), the Tm in data set [1] stood at 57.8 °C. Also, the folding enthalpy in data set [2] is -41.9 kcal/mol.
On the same counts, the results for CGATTGCGGAAACGCTCG (((..(((....)))))) are 33.5 °C and -15.9 kcal/mol.
The like results for GCTAGCGAAAGCTAAAGC ((((((....)))..))) were, in that order, 46 °C and -19.1 kcal/mol.
The like results for GCCTCCACGAAAGTGGGC (((..(((....)))))) were, in that order, 46.9 °C and -7.76 kcal/mol.
Turning to GGGGTTGCGAAAGCACCC (((..(((....)))))), the Tm in data set [1] was determined as 59.5 °C. In addition, in data set [2], the folding enthalpy is -19 kcal/mol.
On the same counts, the results for GATCCGAACGCGGATC ((((((....)))))) are 55.1 °C and -39.6 kcal/mol.
As for GCCCCCCGAAAGGGCGGC (((.(((....))).))), the Tm in data set [1] was found to be 60.2 °C. Besides, the folding enthalpy in data set [2] was -32.6 kcal/mol.
The like results for GATCTCTATTGAGATC ((((((....)))))) were, in that order, 53 °C and -39.1 kcal/mol.
The like results for GCGAGCCTCGC ((((...)))) were, in that order, 49.7 °C and -21.9 kcal/mol.
On to GCACAGCGAAAGCTAGGC ((..(((....)))..)), for which the Tm in data set [1] was 45.2 °C. For the same sequence, the folding enthalpy in data set [2] was -15.4 kcal/mol.
On the same counts, the results for GATCACTCAGGTGATC ((((((....)))))) are 57.4 °C and -37 kcal/mol.
GCGTGACGAAAGTCTCGC (((.(((....))).))): the Tm in data set [1] worked out at 67.7 °C. Also, the folding enthalpy in data set [2] is -39.4 kcal/mol.
On the same counts, the results for GATCGCACTCGCGATC ((((((....)))))) are 68.4 °C and -34.7 kcal/mol.
The like results for GGTCTGACGAAAGTCACC (((..(((....)))))) were, in that order, 27.8 °C and -10.4 kcal/mol.
The like results for GAGGGCGGAAACACCCCC (.(((.(....).))).) were, in that order, 30.9 °C and -16.4 kcal/mol.
Regarding GATCGATCTCTCGATC ((((((....)))))), the Tm in data set [1] stood at 51.4 °C. The folding enthalpy in data set [2] was -41.2 kcal/mol.
The like results for GTGTTCGGAAACAAACAC (((((.(....).))))) were, in that order, 37.8 °C and -29.7 kcal/mol.
For the sequence GTGTAACGAAAGTTTCAC (((.(((....))).))), the Tm in data set [1] was determined as 44.9 °C. Moreover, the folding enthalpy in data set [2] was -22.9 kcal/mol.
On the same counts, the results for GCTTCGCGAAAGCCAGGC ((.(.((....)).).)) are 30.3 °C and -9.39 kcal/mol.
On the same counts, the results for GTTGGGGGAAACCTCAAC ((((.((....)).)))) are 47.8 °C and -32 kcal/mol.
For GATCTGAGGCCAGATC ((((((....)))))), the Tm in data set [1] amounted to 47.1 °C. For the same sequence, in data set [2], the folding enthalpy was -35.8 kcal/mol.
The like results for CGCACGGAAACGTGGGCG ((((((....)))..))) were, in that order, 56.3 °C and -12.8 kcal/mol.
The like results for GATCGCTCCGGCGATC ((((((....)))))) were, in that order, 68.4 °C and -39.2 kcal/mol.
With GATCGTGCGCACGATC ((((((....)))))), in data set [1], the Tm stood at 64.6 °C. The folding enthalpy in data set [2] was -51.2 kcal/mol.
In the case of GTCGTGGGAAACTACGGC (.(((.(....).))).), the Tm in data set [1] is 44.7 °C. Besides, the folding enthalpy in data set [2] is -25.6 kcal/mol.
On the same counts, the results for GGGCCCCGAAAGGGTCCC (((.(((....))).))) are 65.2 °C and -27.4 kcal/mol.
Turning to GGCGTGGGAAACCACACC ((.((((....)))).)), in data set [1], the Tm worked out at 50.5 °C. Also, the folding enthalpy in data set [2] is -35.3 kcal/mol.
For the sequence GGTTCTGGAAACGGAATC (.(((.(....).))).), the Tm in data set [1] turned out to be 33 °C. Also, the folding enthalpy in data set [2] is -18.7 kcal/mol.
On the same counts, the results for GATCGAGGTCTCGATC ((((((....)))))) are 55.8 °C and -38.5 kcal/mol.
Take GATCCCTGTTGGGATC ((((((....)))))): the Tm in data set [1] amounted to 62 °C. Moreover, the folding enthalpy in data set [2] is -42.8 kcal/mol.
